Compound activity from PubChem.
Xi reactivation = X-chromosome reactivation activator. XiGFP mouse fibroblasts, % GFP-positive cells imaging, 3 d; cells co-treated with 5-aza-dC sensitizer; scaled so ellipticine positive control = 100%. 360,000 tested, 0.055% active. activation, % at 7.58 µM. AID 743238;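 active = mean normalized replicate activation at least 10% and every replicate at or above 10%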
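Material: XiGFP fibroblasts, SV40-immortalized; Buffer or medium: DMEM containing 5-aza-dC; Compound dosing: single point; Times: 3 days compound exposure.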
E-selectin induc = E-selectin induction on HUVECs. 260,000 tested, 0.37% active. P16581. HUVEC E-selectin immunofluorescence imaging; normalized: neutral wells 0, TNF-alpha wells 100. activation, % at 7.58 µM;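 active = mean E-selectin-positive cell signal at least 10% of the positive control, reached in at least 60% of replicates, without over 20% cell loss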
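Test system – human umbilical vein endothelial cells (HUVEC), E-selectin induction · Input – 3,000 HUVEC seeded per well · Buffer or medium – EGM-2, gelatin · Compound dosing – single-point compound dose · Detection – immunofluorescence imaging · Measure – percent E-selectin-positive cells · Controls – TNF-alpha high, DMSO low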
A number is an active result; 0 = inactive; - = no result shown. Only a selection was taken, and hits are over-represented in it overall.

SMILES	Xi reactivation	E-selectin induc
Cc1cc(Cl)ccc1C(=O)C1CCCN(Cc2ccon2)C1 (stereo not drawn)	0	-
Cc1ccc(-c2nc3ccccc3c(=O)n2-c2cccc(O)c2)cc1	0	164
CC(=O)N1C[C@@H]2C(c3ccccc3)[C@H](C1)N2C (stereo partly drawn)	0	-
CN1CCN(c2ccc([N+](=O)[O-])cc2Cl)CC1	0	0
CN1CCN(c2cn[nH]c(=O)c2Cl)CC1	0	46
Nc1c(Br)cc2c3c(cccc13)-c1ccccc1-2	27	0
CC[n+]1c(/C=C/C=C/c2ccc(N(C)C)cc2)sc2ccccc21	0	-
OC[C@@H]1Nc2ccc(C#Cc3cccnc3)cc2[C@H]2NCC[C@@H]12	0	-
Cc1ccc(-c2nc3ccccc3c(=O)n2-c2ccncc2)cc1	0	-
CN(C)c1ccc(/C=C/c2cc[n+](C)c3ccccc23)cc1	0	110
CC(C)NC(=O)N1C[C@@H]2N[C@H](C1)C2c1ccccc1 (stereo partly drawn)	0	-
C=CCN1[C@@H]2CN(C(=O)NC(C)C)C[C@H]1C2c1ccc(Br)cc1 (stereo partly drawn)	0	-
Fc1ccc(CN2CC3NC(C2)C3c2ccc(Br)cc2)cc1 (stereo not drawn)	0	-
CN(C)c1ccc(/C=C/C=C/c2sc3ccccc3[n+]2C)cc1	0	70
O=C(c1cccc2ccccc12)C1CCCN(Cc2ccon2)C1 (stereo not drawn)	27	-
COc1cccc(C(=O)C2CCCN(Cc3cccc(C)n3)C2)c1 (stereo not drawn)	0	-
CN1[C@@H]2CN(CC3CC3)C[C@H]1C2c1ccc(Br)cc1 (stereo partly drawn)	0	-
FC(F)(F)CN1C[C@@H]2C(c3ccc(Br)cc3)[C@H](C1)N2CC1CC1 (stereo partly drawn)	0	-
CC(C)NC(=O)N1CC2C(c3ccccc3)C(C1)N2C (stereo not drawn)	0	-
CN(N)N=Nc1nc2c([nH]1)c(=O)n(C)c(=O)n2C	0	58
C[n+]1ccc(-c2ccccc2)c2ccccc21	0	0
FC(F)(F)CN1C[C@@H]2C(c3ccccc3)[C@H](C1)N2CC1CC1 (stereo partly drawn)	0	-
Cc1cccc(CN2CCCC(C(=O)c3ccc4c(c3)OCO4)C2)n1 (stereo not drawn)	0	33
COC(=O)[C@@H]1[C@@H](CO)[C@@H]2Cn3c(ccc(C4=CCCCC4)c3=O)[C@H]1N2Cc1ccccc1OC	0	0
